Assay results taken from ChEMBL document CHEMBL1157119, “1-(2-(2,2,2-trifluoroethoxy)ethyl-1H-pyrazolo[4,3-d]pyrimidines as potent phosphodiesterase 5 (PDE5) inhibitors” (Bioorg Med Chem Lett, 2010).
Calls of active or inactive are those of the source. The calls are words filed in the database; no cut-off is given here.

Experiments:
[1] = Selectivity ratio of IC50 for PDE11 to IC50 for PDE5
Summary of the method: (§1)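 The selectivity value is the IC50 at PDE11 or PDE6 divided by the IC50 at PDE5.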

[2] = Selectivity ratio of IC50 for PDE6 to IC50 for PDE5; summary of the method: as §1
[3] = target: cGMP-specific 3',5'-cyclic phosphodiesterase (Homo sapiens, UniProt O76074); assay: Inhibition of PDE5
[4] = Metabolic stability in human liver microsomes assessed as compound remaining after 30 mins; format: ADME, Microsome; conditions: read-out: Stability
[5] = Inhibition of PDE6
hERG (KCNH2) = hERG (KCNH2) (Homo sapiens, UniProt Q12809); assay: Displacement of [3H]dofetilide from human ERG expressed in HEK293 cells at 10 uM; format: cell-based; conditions: HEK293 cells that express human ERG, probe [3H]dofetilide
Sequence of hERG (KCNH2) (Q12809 whole entry): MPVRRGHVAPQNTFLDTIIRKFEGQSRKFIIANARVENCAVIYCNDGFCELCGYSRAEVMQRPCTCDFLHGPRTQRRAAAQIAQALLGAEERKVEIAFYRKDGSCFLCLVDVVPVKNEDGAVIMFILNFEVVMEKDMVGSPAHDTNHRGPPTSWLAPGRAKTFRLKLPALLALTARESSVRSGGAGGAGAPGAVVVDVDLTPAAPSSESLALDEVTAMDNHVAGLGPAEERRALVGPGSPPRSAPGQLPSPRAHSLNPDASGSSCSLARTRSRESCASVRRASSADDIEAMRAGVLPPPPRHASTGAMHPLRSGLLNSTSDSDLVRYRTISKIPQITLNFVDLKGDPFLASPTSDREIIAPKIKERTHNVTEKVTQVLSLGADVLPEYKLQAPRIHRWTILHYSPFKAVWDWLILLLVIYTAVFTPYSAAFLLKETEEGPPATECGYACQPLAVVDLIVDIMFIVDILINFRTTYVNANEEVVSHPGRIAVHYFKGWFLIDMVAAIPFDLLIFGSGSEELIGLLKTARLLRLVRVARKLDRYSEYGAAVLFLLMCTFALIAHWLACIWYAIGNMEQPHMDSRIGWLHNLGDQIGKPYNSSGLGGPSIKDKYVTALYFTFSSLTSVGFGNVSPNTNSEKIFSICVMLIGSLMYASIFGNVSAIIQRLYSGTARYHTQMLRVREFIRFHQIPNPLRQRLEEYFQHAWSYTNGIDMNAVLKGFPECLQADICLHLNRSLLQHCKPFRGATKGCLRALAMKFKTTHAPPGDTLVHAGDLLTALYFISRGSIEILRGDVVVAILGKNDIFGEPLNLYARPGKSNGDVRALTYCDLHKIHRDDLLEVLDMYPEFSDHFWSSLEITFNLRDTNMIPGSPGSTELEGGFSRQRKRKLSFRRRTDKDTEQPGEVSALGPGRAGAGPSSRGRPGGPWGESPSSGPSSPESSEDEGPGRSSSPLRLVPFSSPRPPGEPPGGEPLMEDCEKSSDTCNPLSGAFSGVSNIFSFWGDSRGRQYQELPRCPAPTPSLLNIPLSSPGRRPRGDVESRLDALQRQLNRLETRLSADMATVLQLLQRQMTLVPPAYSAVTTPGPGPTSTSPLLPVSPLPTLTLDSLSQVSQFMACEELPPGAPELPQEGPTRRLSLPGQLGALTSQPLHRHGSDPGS

Rattus norvegicus [6] = species on record: Rattus norvegicus; assay: Antihypertensive activity in spontaneously hypertensive rat assessed as decrease of mean arterial blood pressure; format: functional, Artery
Summary of the method: (§2)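 Spontaneously hypertensive rats were dosed orally, or IV in some cases, with compound levels and blood pressure monitored. The read-out was the decrease in mean arterial pressure (MAP), scored as + for a 10–15 mmHg drop and ++ for a drop of >15 mmHg. Oral dosing at 5 mg/kg was followed for up to 20 h post dose.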

[7] = Half life in Beagle dog at 0.2 mg/kg, iv; format: ADME, organism-based, Canis lupus familiaris; parameters: dose 0.2 mg/kg, route intravenous; conditions: in vivo
Summary of the method: (§3)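 Beagle dogs of about 10 kg were dosed at 0.2–0.5 mpk. From the plasma profile, terminal half-life was reported in h, clearance in mL/min/kg and steady-state volume of distribution in L/kg.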

Rattus norvegicus [8] = assay: Antihypertensive activity in spontaneously hypertensive rat assessed as decrease of mean arterial blood pressure at 5 mg/kg, po; format: functional, Artery; summary of the method: as §2
Rattus norvegicus [9] = assay: Antihypertensive activity in spontaneously hypertensive rat assessed as decrease of mean arterial blood pressure at 5 mg/kg, po up to 20 hrs; format: functional, organism-based; parameters: dose 5 mg/kg; conditions: Artery; summary of the method: as §2
[10] = Clearance in Beagle dog at 0.2 mg/kg, iv; format: ADME, organism-based, Canis lupus familiaris; parameters: dose 0.2 mg/kg, route intravenous; conditions: in vivo; summary of the method: as §3
Rattus norvegicus [11] = assay: Antihypertensive activity in spontaneously hypertensive rat assessed as decrease of mean arterial blood pressure at 1.5 mg/kg, iv after 2 hrs; format: functional, Artery
Summary of the method: (§4)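 Spontaneously hypertensive rats received a single IV dose of 1.5 mg/kg. Mean arterial blood pressure was monitored after dosing, and the decrease in MAP was read at 2 h and 6 h post dose. Compound blood levels were also monitored, including the free fraction at 6 h.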

Rattus norvegicus [12] = assay: Antihypertensive activity in spontaneously hypertensive rat assessed as decrease of mean arterial blood pressure at 1.5 mg/kg, iv after 6 hrs; format: functional, Artery; summary of the method: as §4
[13] = Half life in human liver microsomes; format: ADME, Microsome
[14] = Volume of distribution at steady state in Beagle dog at 0.2 mg/kg, iv; format: ADME, organism-based, Canis lupus familiaris; parameters: dose 0.2 mg/kg, route intravenous; conditions: in vivo, read-out: Vdss; summary of the method: as §3
[15] = target: Voltage-gated inwardly rectifying potassium channel KCNH2 (Homo sapiens, UniProt Q12809); assay: Inhibition of human ERG expressed by patch clam electrophysiology assay
Sequence of Voltage-gated inwardly rectifying potassium channel KCNH2 (Q12809 whole entry): as above

| Compound | Ratio IC50 [1] | Ratio IC50 [2] | IC50 [3] [nM] | further results |
| --- | --- | --- | --- | --- |
| Cc1nn(CCOCC(F)(F)F)c2c(Nc3ccncn3)nc(N3CCCNCC3)nc12 | 204 | 35 | 9.79 |  |
| CCc1nn(CCOCC(F)(F)F)c2c(Nc3cc(C)ccn3)nc(N3CCNCC3)nc12 | 170 | 220 | 3.28 | remaining at 0.5 h [4]: 80% |
| CCOCCn1nc(CC)c2nc(N3CCNCC3)nc(Nc3cccc(C)n3)c21 |  |  |  | IC50 [5]: 946 nM |
| CCc1nn(CCOCC(F)(F)F)c2c(Nc3ccncn3)nc(N3CCOCC3)nc12 | 5100 | 107 | 3.92 |  |
| CCc1nn(CCOCC(F)(F)F)c2c(Nc3ccncn3)nc(NCCN)nc12 | > 210 | > 210 | 9.52 |  |
| CCCc1nn(C)c2c(=O)[nH]c(-c3cc(S(=O)(=O)N4CCN(C)CC4)ccc3OCC)nc12 |  |  |  | IC50 [5]: 30 nM |
| Cc1ccnc(Nc2nc(N3CCNCC3)nc3c(C)nn(CCOCC(F)(F)F)c23)c1 | 280 | 510 | 1.84 | remaining at 0.5 h [4]: 75% |
| CCc1nn(CCOCC(F)(F)F)c2c(Nc3ccncn3)nc(N3CCCNCC3)nc12 | 635 | 69 | 3.15 |  |
| CCc1nn(CCOCC(F)(F)F)c2c(Nc3ccncn3)nc(N(C)C3CCN(C)CC3)nc12 | 5650 | 285 | 0.35 | remaining at 0.5 h [4]: 31% |
| CCc1nn(CCOCC(F)(F)F)c2c(Nc3ccncn3)nc(N3CCNC(=O)C3)nc12 |  |  | 2.96 |  |
| CCc1nn(CCOCC(F)(F)F)c2c(Nc3ccncn3)nc(N3CCCN(C)CC3)nc12 | 287 | 309 | 6.48 |  |

Continued, in another order:

| Ratio IC50 [1] | Ratio IC50 [2] | IC50 [3] [nM] | Compound | further results |
| --- | --- | --- | --- | --- |
|  |  | 1.01 | CCc1nn(CCOCC(F)(F)F)c2c(Nc3cccc(C)n3)nc(N3CCNCC3)nc12 |  |
| 450 | 150 | 0.65 | CCc1nn(CCOCC(F)(F)F)c2c(Nc3ccccn3)nc(N3CCNCC3)nc12 | remaining at 0.5 h [4]: 91% |
|  |  | 0.14 | Cc1nn(CCOCC(F)(F)F)c2c(Nc3ccncn3)nc(N3CCN[C@H](C)C3)nc12 | inhibition at 10 µM (hERG (KCNH2)): 24.7%; Activity (Rattus norvegicus [6]): >15 mmHg |
|  |  | 0.3 | CCCOCCn1nc(CC)c2nc(N3CCNCC3)nc(Nc3ccccn3)c21 |  |
|  |  | 0.09 | CCc1nn(CCOCC(F)(F)F)c2c(Nc3ccc(F)cc3)nc(N3CCNCC3)nc12 |  |
|  |  | 0.94 | Cc1nn(CCOCC(F)(F)F)c2c(Nc3ccncn3)nc(N3CCN[C@@H](C)C3)nc12 |  |
|  |  | 0.07 | CCc1nn(CCOCC(F)(F)F)c2c(Nc3ccncn3)nc(N3CCN[C@H](C)C3)nc12 | half-life [7]: 5.1 h; Activity (Rattus norvegicus [8]): 27 mmHg; Activity (Rattus norvegicus [9]): Active; clearance [10]: 18.5 mL/min/kg; Activity (Rattus norvegicus [11]): 27 mmHg; Activity (Rattus norvegicus [12]): 23 mmHg; half-life [13]: 0.7 h; Vd [14]: 7.8 L/kg; Activity (Rattus norvegicus [6]): >15 mmHg |
|  |  | 0.78 | Cc1cccc(Nc2nc(N3CCNCC3)nc3c(C)nn(CCOCC(F)(F)F)c23)n1 | inhibition at 10 µM (hERG (KCNH2)): 40%; IC50 [15]: 560 nM |
| 52 | 50 | 0.86 | CCc1nn(CCOC(C)C)c2c(Nc3ccccn3)nc(N3CCNCC3)nc12 |  |
|  |  | 0.15 | CCc1nn(CCOCC(F)(F)F)c2c(Nc3ccncn3)nc(N3CCNCC3)nc12 | Activity (Rattus norvegicus [6]): 10 mmHg |
